# Measurements from ChEMBL document CHEMBL1275508, “Edelfosine induces an apoptotic process in Leishmania infantum that is regulated by the ectopic expression of Bcl-XL and Hrk” (2008).
# Legend:
# Leishmania infantum [1] = assay: Antimicrobial activity against Leishmania infantum promastigotes; assay type: functional; settings: read-out: LD50 (the source's name)
# How it was run: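 L. infantum promastigotes (M/CAN/ES/96/BCN150 MON-1), exponentially growing at 2 × 10^6 parasites/ml, incubated 24 h with increasing drug concentrations; stained with 5 µM propidium iodide and dead (PI-positive) parasites counted by flow cytometry; 50% lethal dose estimated from concentration–response fit.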
# Leishmania infantum [2] = assay: Antimicrobial activity against Leishmania infantum promastigotes assessed as increase in hypodiploid cell formation after 24 hrs by flow cytometry; assay type: functional, organism-based
# How it was run: (§1)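 Exponentially growing L. infantum promastigotes (2 × 10^6/ml, strain M/CAN/ES/96/BCN150 MON-1) exposed 24 h to increasing drug concentrations; DNA content analysed by flow cytometry, scoring percentage of hypodiploid cells as DNA degradation.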
# Leishmania infantum [3] = assay: Antimicrobial activity against Leishmania infantum promastigotes assessed as increase in DNA degradation after 24 hrs by flow cytometry; assay type: functional, organism-based; how it was run: as §1
# Leishmania infantum [4] = assay: Induction of apoptosis in Leishmania infantum promastigotes cells harboring pX63 expression vector at 40 uM after 24 hrs by TUNEL assay; assay type: functional
# How it was run: (§2)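 Wild-type promastigotes or those transfected with empty pX63, pX63-bcl-XL (HA-tagged) or pX63-hrk (FLAG-tagged) left untreated or exposed to 40 µM drug for 24 h; DNA nicks labelled by TUNEL, imaged by confocal microscopy with PI and DIC; percentage TUNEL-positive cells from image analysis, mean ± SD, n = 3.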
# Leishmania infantum [5] = assay: Induction of apoptosis in Leishmania infantum promastigotes cells harboring with plasmid pX63 carrying Hrk gene at 40 uM after 24 hrs by TUNEL assay; assay type: functional; how it was run: as §2
# Leishmania infantum [6] = assay: Induction of apoptosis in Leishmania infantum promastigotes cells harboring with plasmid pX63 carrying Bcl-XL gene at 40 uM after 24 hrs by TUNEL assay; assay type: functional; how it was run: as §2
# Leishmania infantum [7] = assay: Induction of apoptosis in wild-type Leishmania infantum promastigotes cells at 40 uM after 24 hrs by TUNEL assay; assay type: functional; how it was run: as §2
smiles,measurement,setting,value
CCCCCCCCCCCCCCCCOP(=O)([O-])OCC[N+](C)(C)C [MILTEFOSINE],LC50,Leishmania infantum [1],47 µM
same,Activity,Leishmania infantum [2],Dose-dependent effect
same,Activity,Leishmania infantum [3],Dose-dependent effect
CCCCCCCCCCCCCCCCCCOCC(COP(=O)([O-])OCC[N+](C)(C)C)OC (stereo not given) [EDELFOSINE],LC50,Leishmania infantum [1],27 µM
same,Activity,Leishmania infantum [2],Dose-dependent effect
same,Activity,Leishmania infantum [3],Dose-dependent effect
same,Activity,Leishmania infantum [4],47.4%
same,Activity,Leishmania infantum [5],92.5%
same,Activity,Leishmania infantum [6],26.7%
same,Activity,Leishmania infantum [7],42.5%
